Measured values reported in ChEMBL document CHEMBL1125087, “Synthesis and biological activity of new HMG-CoA reductase inhibitors. 1. Lactones of pyridine- and pyrimidine-substituted 3,5-dihydroxy-6-heptenoic (-heptanoic) acids” (J Med Chem, 1990).

What was measured:
[1] = target: T1, 3-hydroxy-3-methylglutaryl-coenzyme A reductase (Homo sapiens) (UniProt P04035); test: Relative inhibition of HMG-CoA reductase compared to Mevinolin.
T1 sequence (whole entry): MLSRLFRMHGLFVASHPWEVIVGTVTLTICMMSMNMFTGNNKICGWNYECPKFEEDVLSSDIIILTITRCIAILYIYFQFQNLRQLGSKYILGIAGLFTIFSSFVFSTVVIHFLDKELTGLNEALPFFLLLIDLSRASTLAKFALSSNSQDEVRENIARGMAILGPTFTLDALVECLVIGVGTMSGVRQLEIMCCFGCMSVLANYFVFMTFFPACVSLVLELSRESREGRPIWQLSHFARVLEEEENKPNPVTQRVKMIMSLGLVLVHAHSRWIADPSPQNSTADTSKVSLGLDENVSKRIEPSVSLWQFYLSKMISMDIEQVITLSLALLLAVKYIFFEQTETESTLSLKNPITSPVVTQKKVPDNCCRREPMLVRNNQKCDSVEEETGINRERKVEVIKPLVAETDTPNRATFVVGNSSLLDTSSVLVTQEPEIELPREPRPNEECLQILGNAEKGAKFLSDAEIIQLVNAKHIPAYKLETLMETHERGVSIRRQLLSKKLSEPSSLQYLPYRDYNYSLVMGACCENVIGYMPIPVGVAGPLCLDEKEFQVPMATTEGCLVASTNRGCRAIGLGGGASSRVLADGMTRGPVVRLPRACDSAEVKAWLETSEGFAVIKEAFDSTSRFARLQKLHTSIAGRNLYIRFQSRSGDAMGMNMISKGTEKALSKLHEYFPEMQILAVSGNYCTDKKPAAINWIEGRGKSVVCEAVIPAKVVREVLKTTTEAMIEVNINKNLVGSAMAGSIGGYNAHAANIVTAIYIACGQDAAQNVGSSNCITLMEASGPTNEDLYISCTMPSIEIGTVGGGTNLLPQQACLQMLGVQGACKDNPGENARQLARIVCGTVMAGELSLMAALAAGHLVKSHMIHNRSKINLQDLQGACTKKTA

[2] = target: T2, 3-hydroxy-3-methylglutaryl-coenzyme A reductase (Rattus norvegicus, UniProt P51639); test: In vitro inhibition of rat liver HMG-CoA reductase
T2 sequence (P51639 whole entry): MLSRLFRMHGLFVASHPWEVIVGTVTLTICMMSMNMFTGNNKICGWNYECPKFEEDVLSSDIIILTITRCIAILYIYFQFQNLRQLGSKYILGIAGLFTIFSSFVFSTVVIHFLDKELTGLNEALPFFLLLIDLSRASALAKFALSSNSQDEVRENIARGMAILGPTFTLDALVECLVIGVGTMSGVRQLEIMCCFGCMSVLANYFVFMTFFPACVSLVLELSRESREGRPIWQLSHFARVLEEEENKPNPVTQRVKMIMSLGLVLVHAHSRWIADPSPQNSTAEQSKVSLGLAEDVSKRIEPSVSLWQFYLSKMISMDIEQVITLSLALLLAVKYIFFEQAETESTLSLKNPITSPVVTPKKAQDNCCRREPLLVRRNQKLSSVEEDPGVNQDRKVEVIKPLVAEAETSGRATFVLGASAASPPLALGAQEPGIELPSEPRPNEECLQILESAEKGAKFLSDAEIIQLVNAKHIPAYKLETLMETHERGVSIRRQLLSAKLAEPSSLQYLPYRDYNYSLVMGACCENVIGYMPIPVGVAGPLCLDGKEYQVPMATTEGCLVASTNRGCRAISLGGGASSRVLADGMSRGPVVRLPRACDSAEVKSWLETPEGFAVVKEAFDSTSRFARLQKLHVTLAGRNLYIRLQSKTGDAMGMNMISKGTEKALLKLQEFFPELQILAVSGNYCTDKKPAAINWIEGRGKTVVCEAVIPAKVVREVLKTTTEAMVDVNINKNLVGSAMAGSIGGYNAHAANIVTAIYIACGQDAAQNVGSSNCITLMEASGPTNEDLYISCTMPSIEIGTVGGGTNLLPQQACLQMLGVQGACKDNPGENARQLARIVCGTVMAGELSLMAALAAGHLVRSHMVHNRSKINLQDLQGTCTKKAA
How it was run: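 Partially purified soluble HMG-CoA reductase from rat liver microsomes. Medium: 6 mM Tris, 2.5 mM EDTA, 2.5 mM DTT, 50 mM NADP, 50 mM glucose 6-phosphate, glucose-6-phosphate dehydrogenase, and 0.91 mM HMG-CoA with [14C]HMG-CoA. Lactones were opened with 1 equiv KOH to potassium dihydroxy carboxylates and tested at multiple concentrations. Incubated at 37 °C for 20 min, then stopped with HClO4. Run in triplicate; IC50 read from a %-inhibition-versus-concentration plot.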

[3] = target: T3, 3-hydroxy-3-methylglutaryl-coenzyme A reductase (Homo sapiens, UniProt P04035); test: Inhibition of cellular HMG-CoA reductase in cultures of human HEP G2 cells, determined by decreased incorporation of sodium [14C]acetate into cholesterol.; type: cell-based, HepG2
T3 sequence (P04035 whole entry): T1 sequence (whole entry)
How it was run: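 They were preincubated for 1 h with compound at three concentrations, or with solvent as control, then labeled with [14C]sodium acetate for 3 h. [3H]cholesterol served as internal standard. Cells were saponified, lipids extracted with chloroform/methanol 2:1, and cholesterol isolated by TLC. IC50 came from the treated/control [14C]cholesterol ratio plotted against concentration.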

Relative potency [1] | IC50 [2] | IC50 [3] | SMILES
2.5 | 1 nM | 20 nM | CC(C)c1nc(C(C)(C)C)cc(-c2ccc(F)cc2)c1/C=C/[C@@H]1C[C@@H](O)CC(=O)O1
 | 94 nM |  | Cc1cc(-c2ccc(Cl)cc2)c(/C=C/[C@@H]2C[C@@H](O)CC(=O)O2)c(C)n1
 | 36 nM |  | CC(C)c1nc(-c2ccccc2)cc(-c2ccc(C(F)(F)F)cc2)c1/C=C/[C@@H]1C[C@@H](O)CC(=O)O1
2.78 | 1 nM | 18 nM | CC(C)c1nc(-c2ccc(F)cc2)nc(-c2ccc(F)cc2)c1/C=C/[C@@H]1C[C@@H](O)CC(=O)O1
0.03 | 260 nM | 2000 nM | Cc1cc(-c2ccc(F)cc2)c(/C=C/[C@@H]2C[C@@H](O)CC(=O)O2)c(C)n1
6.67 | 2 nM | 7.5 nM | CC(C)c1nc(-c2ccc(F)cc2)cc(-c2ccc(F)cc2)c1/C=C/[C@@H]1C[C@@H](O)CC(=O)O1
5.26 | 4 nM | 9.5 nM | CC(C)c1nc(C2CCCCC2)cc(-c2ccc(F)cc2)c1/C=C/[C@@H]1C[C@@H](O)CC(=O)O1
10.4 | 3 nM | 4.8 nM | CC(C)c1nc(-c2ccc(F)cc2)c(/C=C/[C@@H]2C[C@@H](O)CC(=O)O2)c(C(C)C)n1
5 | 4 nM | 10 nM | CC(C)c1cc(-c2ccccc2)nc(-c2ccc(F)cc2)c1/C=C/[C@@H]1C[C@@H](O)CC(=O)O1
0.56 | 38 nM | 90 nM | Cc1nc(-c2ccccc2)cc(-c2ccc(F)cc2)c1/C=C/[C@@H]1C[C@@H](O)CC(=O)O1
 | 3 nM |  | CC(C)c1cc(-c2ccc(F)cc2)c(/C=C/[C@@H]2C[C@@H](O)CC(=O)O2)c(C(C)C)n1
 | 8 nM |  | CC[C@H](C)C(=O)O[C@H]1C[C@@H](C)C=C2C=C[C@H](C)[C@H](CC[C@@H]3C[C@@H](O)CC(=O)O3)[C@H]21 [LOVASTATIN]
 | > 1000 nM |  | Cc1cc(-c2ccc(F)cc2)c(/C=C\[C@@H]2C[C@@H](O)CC(=O)O2)c(C)n1
 | > 1000 nM |  | Cc1nc(C)c(/C=C\[C@@H]2C[C@@H](O)CC(=O)O2)c(-c2ccc(Cl)cc2)n1
0.08 | 100 nM | 5000 nM | Cc1nc(-c2ccccc2)cc(-c2ccc(F)cc2)c1/C=C\[C@@H]1C[C@@H](O)CC(=O)O1
1.92 | 1 nM | 26 nM | CC(C)c1nc(C2CCCCC2)nc(-c2ccc(F)cc2)c1/C=C/[C@@H]1C[C@@H](O)CC(=O)O1
 | 3 nM |  | CCc1nc(-c2ccccc2)cc(-c2ccc(F)cc2)c1CCC1C[C@@H](O)CC(=O)O1 (some centres undefined)
 | 500 nM |  | Cc1nc(C)c(/C=C/[C@@H]2C[C@@H](O)CC(=O)O2)c(-c2ccc(F)cc2)n1
10 | 3 nM | 5 nM | CC(C)c1nc(-c2ccccc2)nc(-c2ccc(F)cc2)c1/C=C/[C@@H]1C[C@@H](O)CC(=O)O1
 | 8 nM |  | Cc1cc(C)cc(-c2cc(-c3ccc(F)cc3)c(/C=C/[C@@H]3C[C@@H](O)CC(=O)O3)c(C(C)C)n2)c1
 | 18 nM |  | CC(C)(C)c1nc(-c2ccccc2)cc(-c2ccc(F)cc2)c1/C=C/[C@@H]1C[C@@H](O)CC(=O)O1
1 | 9 nM | 50 nM | Cc1cc(-c2ccc(F)cc2)c(/C=C/[C@@H]2C[C@@H](O)CC(=O)O2)c(C(C)C)n1
> 0.01 | 30 nM | > 5000 nM | O=C1C[C@H](O)C[C@@H](/C=C/c2c(-c3ccc(F)cc3)cc(-c3ccccc3)nc2C2CCCCC2)O1
 | 1000 nM |  | Cc1nc(C)c(CCC2C[C@@H](O)CC(=O)O2)c(-c2ccc(F)cc2)n1 (some centres undefined)
 | 40 nM |  | CCc1nc(-c2ccccc2)cc(-c2ccc(F)cc2)c1/C=C/[C@@H]1C[C@@H](O)CC(=O)O1
0.33 | 13 nM | 150 nM | COc1ccc(-c2cc(-c3ccccc3)nc(C(C)C)c2/C=C/[C@@H]2C[C@@H](O)CC(=O)O2)cc1
 | 600 nM |  | Cc1nc(C)c(/C=C/[C@@H]2C[C@@H](O)CC(=O)O2)c(-c2ccc(Cl)cc2)n1
0.14 | 19 nM | 370 nM | CC(C)c1nc(-c2ccccc2)cc(-c2ccc(F)cc2)c1CCC1C[C@@H](O)CC(=O)O1 (some centres undefined)
10 | 3 nM | 5 nM | CC(C)c1nc(-c2ccccc2)cc(-c2ccc(F)cc2)c1/C=C/[C@@H]1C[C@@H](O)CC(=O)O1 [GLENVASTATIN]
2.5 | 5 nM | 20 nM | Cc1ccc(C)c(-c2cc(-c3ccc(F)cc3)c(/C=C/[C@@H]3C[C@@H](O)CC(=O)O3)c(C(C)C)n2)c1
